Measured values from ChEMBL document CHEMBL1153560, “In vitro activities of doripenem and six comparator drugs against 423 aerobic and anaerobic bacterial isolates from infected diabetic foot wounds” (2008).
≈ marks a conversion by molar mass, not a printed value.

Experiments:
Format in all cases: functional
Anaerococcus vaginalis [1] = experiment: Antibacterial activity against Anaerococcus vaginalis isolated from patient with diabetic foot infection after 44 to 48 hrs by agar dilution method
Outline: (§1)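 CLSI M11-A7 agar dilution: serial twofold drug dilutions made on the test day and added to molten agar. Spots of 10^5 CFU were applied by replicator, with drug-free control plates inoculated before and after each set. Incubation was 44 to 48 h at 37°C in an anaerobic chamber. MIC was the lowest concentration giving no growth or a marked change in growth versus controls.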

Parvimonas micra = experiment: Antibacterial activity against Peptostreptococcus micros isolated from patient with diabetic foot infection after 44 to 48 hrs by agar dilution method; outline: as §1
Bacteroides caccae [2] = experiment: Antibacterial activity against Bacteroides caccae isolated from patient with diabetic foot infection assessed as percent resistant isolates after 44 to 48 hrs by agar dilution method
Outline: (§2)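 Agar dilution per CLSI M11-A7. Twofold drug dilutions made on the test day and added to molten agar. Replicator-applied inoculum of 10^5 CFU/spot. Drug-free control plates inoculated before and after each drug set. Incubation at 37°C for 44 to 48 h, anaerobic chamber. MIC taken as the lowest concentration giving no growth or a marked change in growth versus controls.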

Phocaeicola vulgatus [3] = experiment: Antibacterial activity against Bacteroides vulgatus isolated from patient with diabetic foot infection assessed as percent resistant isolates after 44 to 48 hrs by agar dilution method; outline: as §2
Finegoldia magna [4] = experiment: Antibacterial activity against Finegoldia magna isolated from patient with diabetic foot infection assessed as percent resistant isolates after 44 to 48 hrs by agar dilution method; outline: as §2
Bacteroides stercoris = experiment: Antibacterial activity against Bacteroides stercoris isolated from patient with diabetic foot infection assessed as percent resistant isolates after 44 to 48 hrs by agar dilution method; outline: as §2
[5] = system: Porphyromonas asaccharolytica; experiment: Antibacterial activity against Porphyromonas asaccharolyticus isolated from patient with diabetic foot infection after 44 to 48 hrs by agar dilution method; outline: as §1
Clostridium cadaveris = experiment: Antibacterial activity against Clostridium cadaveris isolated from patient with diabetic foot infection after 44 to 48 hrs by agar dilution method; outline: as §1
Bacteroides ovatus [6] = experiment: Antibacterial activity against Bacteroides ovatus isolated from patient with diabetic foot infection after 44 to 48 hrs by agar dilution method; outline: as §1
Porphyromonas somerae = experiment: Antibacterial activity against Porphyromonas somerae isolated from patient with diabetic foot infection assessed as percent resistant isolates after 44 to 48 hrs by agar dilution method; outline: as §2
Bacteroides fragilis [7] = experiment: Antibacterial activity against Bacteroides fragilis isolated from patient with diabetic foot infection assessed as percent resistant isolates after 44 to 48 hrs by agar dilution method; outline: as §2
[8] = system: Enterocloster clostridioformis; experiment: Antibacterial activity against Clostridium clostridioforme isolated from patient with diabetic foot infection after 44 to 48 hrs by agar dilution method; outline: as §1
[9] = system: Bacteroides thetaiotaomicron; experiment: Antibacterial activity against Bacteroides thetaiotaomicron isolated from patient with diabetic foot infection assessed as percent resistant isolates after 44 to 48 hrs by agar dilution method; outline: as §2
Finegoldia magna [10] = experiment: Antibacterial activity against Finegoldia magna isolated from patient with diabetic foot infection after 44 to 48 hrs by agar dilution method; outline: as §1
Bacteroides fragilis [11] = experiment: Antibacterial activity against Bacteroides fragilis isolated from patient with diabetic foot infection after 44 to 48 hrs by agar dilution method; outline: as §1
Prevotella bivia [12] = experiment: Antibacterial activity against Prevotella bivia isolated from patient with diabetic foot infection assessed as percent resistant isolates after 44 to 48 hrs by agar dilution method; outline: as §2
[13] = system: Porphyromonas asaccharolytica; experiment: Antibacterial activity against Porphyromonas asaccharolyticus isolated from patient with diabetic foot infection assessed as percent resistant isolates after 44 to 48 hrs by agar dilution method; outline: as §2
Phocaeicola vulgatus [14] = experiment: Antibacterial activity against Bacteroides vulgatus isolated from patient with diabetic foot infection after 44 to 48 hrs by agar dilution method; outline: as §1
[15] = system: Bacteroides thetaiotaomicron; experiment: Antibacterial activity against Bacteroides thetaiotaomicron isolated from patient with diabetic foot infection after 44 to 48 hrs by agar dilution method; outline: as §1
[Clostridium] innocuum [16] = Antibacterial activity against Clostridium innocuum isolated from patient with diabetic foot infection assessed as percent resistant isolates after 44 to 48 hrs by agar dilution method; outline: as §2
Lacrimispora sphenoides [17] = experiment: Antibacterial activity against Clostridium sphenoides isolated from patient with diabetic foot infection after 44 to 48 hrs by agar dilution method; outline: as §1
Lacrimispora sphenoides [18] = experiment: Antibacterial activity against Clostridium sphenoides isolated from patient with diabetic foot infection assessed as percent resistant isolates after 44 to 48 hrs by agar dilution method; outline: as §2
Bacteroides caccae [19] = experiment: Antibacterial activity against Bacteroides caccae isolated from patient with diabetic foot infection after 44 to 48 hrs by agar dilution method; outline: as §1
[20] = system: Clostridium malenominatum; experiment: Antibacterial activity against Clostridium malenominatum isolated from patient with diabetic foot infection after 44 to 48 hrs by agar dilution method; outline: as §1
[21] = system: Peptoniphilus asaccharolyticus; experiment: Antibacterial activity against Peptoniphilus asaccharolyticus isolated from patient with diabetic foot infection after 44 to 48 hrs by agar dilution method; outline: as §1
[22] = system: Parabacteroides distasonis; experiment: Antibacterial activity against Parabacteroides distasonis isolated from patient with diabetic foot infection after 44 to 48 hrs by agar dilution method; outline: as §1
[23] = system: Enterocloster clostridioformis; experiment: Antibacterial activity against Clostridium clostridioforme isolated from patient with diabetic foot infection assessed as percent resistant isolates after 44 to 48 hrs by agar dilution method; outline: as §2
Prevotella bivia [24] = experiment: Antibacterial activity against Prevotella bivia isolated from patient with diabetic foot infection after 44 to 48 hrs by agar dilution method; outline: as §1
[25] = system: Peptoniphilus asaccharolyticus; experiment: Antibacterial activity against Peptoniphilus asaccharolyticus isolated from patient with diabetic foot infection assessed as percent resistant isolates after 44 to 48 hrs by agar dilution method; outline: as §2
Parabacteroides merdae = experiment: Antibacterial activity against Parabacteroides merdae isolated from patient with diabetic foot infection assessed as percent resistant isolates after 44 to 48 hrs by agar dilution method; outline: as §2
Cutibacterium acnes = experiment: Antibacterial activity against Propionibacterium acnes isolated from patient with diabetic foot infection after 44 to 48 hrs by agar dilution method; outline: as §1
Anaerococcus vaginalis [26] = experiment: Antibacterial activity against Anaerococcus vaginalis isolated from patient with diabetic foot infection assessed as percent resistant isolates after 44 to 48 hrs by agar dilution method; outline: as §2
[27] = system: Peptostreptococcus anaerobius; experiment: Antibacterial activity against Peptostreptococcus anaerobius isolated from patient with diabetic foot infection after 44 to 48 hrs by agar dilution method; outline: as §1
Bacteroides ovatus [28] = experiment: Antibacterial activity against Bacteroides ovatus isolated from patient with diabetic foot infection assessed as percent resistant isolates after 44 to 48 hrs by agar dilution method; outline: as §2
[29] = system: Clostridium malenominatum; experiment: Antibacterial activity against Clostridium malenominatum isolated from patient with diabetic foot infection assessed as percent resistant isolates after 44 to 48 hrs by agar dilution method; outline: as §2
[Clostridium] innocuum [30] = Antibacterial activity against Clostridium innocuum isolated from patient with diabetic foot infection after 44 to 48 hrs by agar dilution method; outline: as §1
Anaerococcus prevotii = experiment: Antibacterial activity against Anaerococcus prevotii isolated from patient with diabetic foot infection after 44 to 48 hrs by agar dilution method; outline: as §1

## CCC[C@@H]1C[C@@H](C(=O)N[C@@H]([C@H]2O[C@H](SC)[C@H](O)[C@@H](O)[C@H]2O)[C@H](C)Cl)N(C)C1 [CLINDAMYCIN]
Anaerococcus vaginalis [1]
  MIC50: 0.125 µg/mL (≈ 0.294 µM)
  MIC90: 64 µg/mL (≈ 151 µM)
Parvimonas micra
  MIC50: 0.125 µg/mL (≈ 0.294 µM)
  MIC90: 0.5 µg/mL (≈ 1.18 µM)
Bacteroides caccae [2]
  Activity: 20%
Phocaeicola vulgatus [3]
  Activity: 20%
Finegoldia magna [4]
  Activity: 0%
Bacteroides stercoris
  Activity: 20%
[5]
  MIC50: ≤ 0.03 µg/mL
  MIC90: 64 µg/mL (≈ 151 µM)
Clostridium cadaveris
  MIC50: 0.5 µg/mL (≈ 1.18 µM)
  MIC90: 16 µg/mL (≈ 37.6 µM)
Bacteroides ovatus [6]
  MIC50: 2 µg/mL (≈ 4.71 µM)
  MIC90: > 64 µg/mL
Porphyromonas somerae
  Activity: 12%
Bacteroides fragilis [7]
  Activity: 10%
[8]
  MIC50: 0.5 µg/mL (≈ 1.18 µM)
  MIC90: 16 µg/mL (≈ 37.6 µM)
[9]
  Activity: 20%
Finegoldia magna [10]
  MIC50: 0.5 µg/mL (≈ 1.18 µM)
  MIC90: 2 µg/mL (≈ 4.71 µM)
Bacteroides fragilis [11]
  MIC50: 0.5 µg/mL (≈ 1.18 µM)
  MIC90: 2 µg/mL (≈ 4.71 µM)
Prevotella bivia [12]
  Activity: 21%
[13]
  Activity: 12%
Phocaeicola vulgatus [14]
  MIC50: 2 µg/mL (≈ 4.71 µM)
  MIC90: > 64 µg/mL
[15]
  MIC50: 2 µg/mL (≈ 4.71 µM)
  MIC90: > 64 µg/mL
[Clostridium] innocuum [16]
  Activity: 23%
Lacrimispora sphenoides [17]
  MIC50: 0.5 µg/mL (≈ 1.18 µM)
  MIC90: 16 µg/mL (≈ 37.6 µM)
Lacrimispora sphenoides [18]
  Activity: 23%
Bacteroides caccae [19]
  MIC50: 2 µg/mL (≈ 4.71 µM)
  MIC90: > 64 µg/mL
[20]
  MIC50: 0.5 µg/mL (≈ 1.18 µM)
  MIC90: 16 µg/mL (≈ 37.6 µM)
[21]
  MIC50: 0.125 µg/mL (≈ 0.294 µM)
  MIC90: > 64 µg/mL
[22]
  MIC50: 2 µg/mL (≈ 4.71 µM)
  MIC90: > 64 µg/mL
[23]
  Activity: 23%
Prevotella bivia [24]
  MIC50: ≤ 0.03 µg/mL
  MIC90: > 64 µg/mL
[25]
  Activity: 25%
Parabacteroides merdae
  Activity: 20%
Cutibacterium acnes
  MIC50: ≤ 0.03 µg/mL
  MIC90: 2 µg/mL (≈ 4.71 µM)
Anaerococcus vaginalis [26]
  Activity: 18%
[27]
  MIC50: 0.125 µg/mL (≈ 0.294 µM)
  MIC90: 0.5 µg/mL (≈ 1.18 µM)
Bacteroides ovatus [28]
  Activity: 20%
[29]
  Activity: 23%
[Clostridium] innocuum [30]
  MIC50: 0.5 µg/mL (≈ 1.18 µM)
  MIC90: 16 µg/mL (≈ 37.6 µM)
Anaerococcus prevotii
  MIC50: 0.125 µg/mL (≈ 0.294 µM)
  MIC90: 64 µg/mL (≈ 151 µM)

## C[C@@H](O)[C@H]1C(=O)N2C(C(=O)O)=C(S[C@@H]3CN[C@H](CNS(N)(=O)=O)C3)[C@H](C)[C@H]12 [DORIPENEM]
Anaerococcus vaginalis [1]
  MIC50: ≤ 0.015 µg/mL
  MIC90: 0.06 µg/mL (≈ 0.143 µM)
Parvimonas micra
  MIC50: 0.06 µg/mL (≈ 0.143 µM)
  MIC90: 0.25 µg/mL (≈ 0.595 µM)
Bacteroides caccae [2]
  Activity: 0%
Phocaeicola vulgatus [3]
  Activity: 0%
Finegoldia magna [4]
  Activity: 0%
Bacteroides stercoris
  Activity: 0%
[5]
  MIC50: ≤ 0.015 µg/mL
  MIC90: 0.03 µg/mL (≈ 0.0713 µM)
Clostridium cadaveris
  MIC50: 0.06 µg/mL (≈ 0.143 µM)
  MIC90: 1 µg/mL (≈ 2.38 µM)
Bacteroides ovatus [6]
  MIC50: 0.25 µg/mL (≈ 0.595 µM)
  MIC90: 1 µg/mL (≈ 2.38 µM)
Porphyromonas somerae
  Activity: 0%
Bacteroides fragilis [7]
  Activity: 0%
[8]
  MIC50: 0.06 µg/mL (≈ 0.143 µM)
  MIC90: 1 µg/mL (≈ 2.38 µM)
[9]
  Activity: 0%
Finegoldia magna [10]
  MIC50: 0.06 µg/mL (≈ 0.143 µM)
  MIC90: 0.125 µg/mL (≈ 0.297 µM)
Bacteroides fragilis [11]
  MIC50: 0.25 µg/mL (≈ 0.595 µM)
  MIC90: 0.25 µg/mL (≈ 0.595 µM)
Prevotella bivia [12]
  Activity: 0%
[13]
  Activity: 0%
Phocaeicola vulgatus [14]
  MIC50: 0.25 µg/mL (≈ 0.595 µM)
  MIC90: 1 µg/mL (≈ 2.38 µM)
[15]
  MIC50: 0.25 µg/mL (≈ 0.595 µM)
  MIC90: 1 µg/mL (≈ 2.38 µM)
[Clostridium] innocuum [16]
  Activity: 0%
Lacrimispora sphenoides [17]
  MIC50: 0.06 µg/mL (≈ 0.143 µM)
  MIC90: 1 µg/mL (≈ 2.38 µM)
Lacrimispora sphenoides [18]
  Activity: 0%
Bacteroides caccae [19]
  MIC50: 0.25 µg/mL (≈ 0.595 µM)
  MIC90: 1 µg/mL (≈ 2.38 µM)
[20]
  MIC50: 0.06 µg/mL (≈ 0.143 µM)
  MIC90: 1 µg/mL (≈ 2.38 µM)
[21]
  MIC50: ≤ 0.015 µg/mL
  MIC90: 0.06 µg/mL (≈ 0.143 µM)
[22]
  MIC50: 0.25 µg/mL (≈ 0.595 µM)
  MIC90: 1 µg/mL (≈ 2.38 µM)
[23]
  Activity: 0%
Prevotella bivia [24]
  MIC50: 0.06 µg/mL (≈ 0.143 µM)
  MIC90: 0.125 µg/mL (≈ 0.297 µM)
[25]
  Activity: 0%
Parabacteroides merdae
  Activity: 0%
Cutibacterium acnes
  MIC50: 0.06 µg/mL (≈ 0.143 µM)
  MIC90: 0.125 µg/mL (≈ 0.297 µM)
Anaerococcus vaginalis [26]
  Activity: 0%
[27]
  MIC50: 0.06 µg/mL (≈ 0.143 µM)
  MIC90: 0.25 µg/mL (≈ 0.595 µM)
Bacteroides ovatus [28]
  Activity: 0%
[29]
  Activity: 0%
[Clostridium] innocuum [30]
  MIC50: 0.06 µg/mL (≈ 0.143 µM)
  MIC90: 1 µg/mL (≈ 2.38 µM)
Anaerococcus prevotii
  MIC50: ≤ 0.015 µg/mL
  MIC90: 0.06 µg/mL (≈ 0.143 µM)
